Results published in PubChem BioAssay AID652163 (Broad Institute, 2013).
Values joined by “and” are separate entries in the source; they are usually repeats but may differ in a detail not shown here. Identical values can stand only once. About 500 (0.14%) of roughly 360,000 compounds were called active.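 The calls were made as follows: active = mean inhibition of at least 70% across replicates, with every replicate also reaching that level; inconclusive = mean inhibition reaches 70% but some replicates fall short; inactive = mean inhibition below 70%.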 The list comes from a sample in which actives are over-represented; it also holds similar structures and randomly drawn compounds.

The compounds below were run against Protein S100-A4 (Homo sapiens) (UniProt P26447) (assay: inhibitors of S100A4-myosin IIA peptide binding, primary screen, biochemical, fluorescence polarization, TAMRA-MyoIIA peptide (AID 652163)). Conditions: at 10.7 µM, active compounds read high.
Protein S100-A4 (Homo sapiens), sequence (P26447 whole entry, looked up): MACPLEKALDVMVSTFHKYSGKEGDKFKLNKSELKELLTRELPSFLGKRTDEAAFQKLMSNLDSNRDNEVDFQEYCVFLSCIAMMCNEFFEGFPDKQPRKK
Method in brief: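 incubation = readout 5 min after mixing, signal stable up to 60 min | system = S100A4 monomer protein | buffer or medium = HEPES pH 7.2 with CaCl2, KCl, NaCl, DTT, Triton | benchmarks = neutral control DMSO, positive control TFP | also added = fluorescent myosin IIA peptide, 5 nM | compound dosing = one concentration per compound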
`O=C(Cc1ccccc1)N1C[C@H]2[C@@H](c3ccccc31)[C@H](CO)N2C(=O)c1ccc(F)cc1` was tested, and the inhibition was 7.78% (inactive). In the case of `CCCC(O)C#Cc1cnc2c(c1)C(=O)N([C@H](C)CO)C[C@H](C)[C@H](CN(C)S(=O)(=O)c1ccc(C#N)cc1)O2` (stereo not given in full), the inhibition was -4.33% (inactive). For `CO[C@@H]1CN(C)C(=O)c2cc(NC(=O)Nc3ccc4c(c3)OCO4)ccc2OC[C@@H](C)NC[C@@H]1C`, the inhibition was -4.97% (inactive). In the case of `C[C@@H]1CN([C@H](C)CO)C(=O)c2cc(NC(=O)CCCCCC(=O)Nc3ccccc3N)ccc2O[C@H]1CN(C)C(=O)Nc1ccc(C(F)(F)F)cc1`, the inhibition was -13% (inactive). `CCC(=O)Nc1ccc2c(c1)C(=O)N(C)C[C@H](OC)[C@@H](C)CN(C(=O)c1cnccn1)[C@@H](C)CO2` was tested, and the inhibition was 10.3% (inactive). `NCC[C@H]1CC[C@H](NC(=O)C2CC2)[C@@H](CO)O1` was tested, and the inhibition was 4.1% (inactive). For `C[C@H](CO)N1C[C@H](C)[C@@H](CN(C)C(=O)NC2CCCCC2)Oc2ccc(NC(=O)c3ccncc3)cc2CC1=O`, the inhibition was 5.06% (inactive). In the case of `O=C(C[C@@H]1C=C[C@@H](NS(=O)(=O)c2ccccc2)[C@H](CO)O1)N1CCN(c2ccccc2)CC1`, the inhibition was 8.62% (inactive). With `O=C([C@H]1N[C@H]2c3ccc(-c4ccccc4)c(=O)n3C[C@H]2[C@@H]1CO)N1CCOCC1` the inhibition was -1.77% (inactive). `C=C[C@H](OC)[C@@H](O)c1ccc(OC)c(O)c1` was tested, and the inhibition was -5.17% (inactive). With `O=C(O)CSc1c2c(nc3cc(C(=O)Nc4cccc(C(F)(F)F)c4)ccc13)CCCC2` the inhibition was 71.4% (active). With `CO[C@H]1CN(C)C(=O)c2cc(NS(=O)(=O)c3ccccc3)ccc2OC[C@H](C)NC[C@@H]1C` the inhibition was -2.03% (inactive). For `CCCC#Cc1ccc([C@H]2[C@@H](CO)N3C(=O)CN(C(=O)c4ccncc4)C[C@@H]23)cc1`, the inhibition was -18.5% (inactive). For `COc1ccc(CCNC(=O)CN(c2ccccc2)S(=O)(=O)c2ccccc2)cc1`, the inhibition was 0.0805% (inactive). For `COc1cccc2c1C(=O)c1c(O)c3c(c(O)c1C2=O)CC(O)(C(C)=NNC(=O)c1ccc(Cl)c(Cl)c1)CC3OC1CC(N)C(O)C(C)O1` (stereo not given), the inhibition was 189% (active). In the case of `C[C@H]1CN([C@@H](C)CO)C(=O)c2cccc(NC(=O)c3cnccn3)c2O[C@H]1CN(C)S(=O)(=O)c1cn(C)cn1`, the inhibition was 2.47% (inactive). With `CC(C)NC(=O)Nc1ccc2c(c1)C(=O)N([C@@H](C)CO)C[C@@H](C)[C@H](CN(C)C(=O)Cc1ccccc1)OCCCC[C@H](C)O2` the inhibition was 2.76% (inactive). With `CNS(=O)(=O)c1ccc2c(c1)[nH]c(=S)n2C` the inhibition was 82.4% (active). For `CN1c2ccc([N+](=O)[O-])cc2C(C)(C)C12C=Cc1cc(C(=O)O)ccc1O2` (stereo not given), the inhibition was -14.5% (inactive). For `N#C[C@H]1[C@@H](c2ccccc2C2=CCCC2)[C@H](CO)N1C(=O)c1cccc(F)c1`, the inhibition was 7.35% (inactive). For `O=C(N[C@@H]1CC[C@@H](CCNS(=O)(=O)Cc2ccccc2)O[C@@H]1CO)c1ccccc1F`, the inhibition was 3.62% (inactive). `CNC[C@@H]1Oc2ncc(-c3ccc(F)cc3)cc2C(=O)N([C@H](C)CO)C[C@@H]1C` was tested, and the inhibition was 6.49% (inactive). `Cc1ccc(CN(C)C[C@H]2OCc3cn(nn3)CCCC(=O)N([C@@H](C)CO)C[C@H]2C)cc1` was tested, and the inhibition was -1.4% (inactive). With `Cc1noc(C)c1S(=O)(=O)N(C)C[C@@H]1OCCCC[C@@H](C)Oc2ccc(NS(=O)(=O)c3ccccc3)cc2C(=O)N([C@H](C)CO)C[C@@H]1C` the inhibition was -6.41% (inactive). For `O=C(N[C@H]1CC[C@@H](CCNS(=O)(=O)Cc2ccccc2)O[C@H]1CO)c1ccccc1F`, the inhibition was 106% (active). For `CCn1c(=S)[nH]c2cc(S(=O)(=O)N3CCOCC3)ccc21`, the inhibition was -2.43% (inactive). With `C[C@H]1CN([C@@H](C)CO)C(=O)Cc2cc(NS(=O)(=O)c3cn(C)cn3)ccc2O[C@@H]1CN(C)C(=O)Nc1ccc2c(c1)OCO2` the inhibition was 1.37% (inactive). For `C[C@@H](NC(=O)C[C@H]1C[C@@H]2c3cc(NC(=O)C4CCC4)ccc3O[C@@H]2[C@@H](CO)O1)c1ccccc1`, the inhibition was 8.72% (inactive). `C[C@H]1CN([C@@H](C)CO)C(=O)c2cccc(NC(=O)Nc3ccc(C(F)(F)F)cc3)c2O[C@H]1CN(C)CC1CCCCC1` was tested, and the inhibition was 0.766% (inactive). For `CC(=O)N(C)C[C@@H]1Oc2cc(-c3cccc(F)c3)ccc2S(=O)(=O)N([C@H](C)CO)C[C@H]1C`, the inhibition was -20.8% (inactive). For `CN(C)C(=O)c1cccc(-c2ccc(C3[C@H]4CNC[C@@H]3N4C(=O)Nc3ccccc3F)cc2)c1` (stereo not given in full), the inhibition was -26.3% (inactive) and -7.38% (inactive). With `C[C@@H]1CN([C@H](C)CO)C(=O)c2cccc(NS(=O)(=O)c3ccc(Cl)cc3)c2O[C@H]1CN(C)C(=O)NC1CCCCC1` the inhibition was 3.25% (inactive). For `C[C@@H]1CN([C@H](C)CO)C(=O)c2cc(-c3ccncc3)cnc2O[C@@H]1CN(C)C(=O)Cc1cccnc1`, the inhibition was 11.8% (inactive). In the case of `CC(C)CC#Cc1ccc([C@@H]2[C@@H](CO)N3C(=O)CN(C(=O)Nc4ccc(F)cc4)C[C@H]23)cc1`, the inhibition was -1.01% (inactive). For `CO[C@H]1CN(C)C(=O)c2cc(NC(=O)C3CCC3)ccc2OC[C@H](C)N(C)C[C@H]1C`, the inhibition was 6.42% (inactive). In the case of `CNC(=O)C[C@H]1CC[C@@H]2[C@H](COc3ccc(NC(=O)Nc4ccc(F)c(F)c4)cc3C(=O)N2C)O1`, the inhibition was -1.52% (inactive). `COc1cccc(NC(=O)c2ccc3c(SCC(=O)O)c4c(nc3c2)CCCC4)c1` was tested, and the inhibition was 6.49% (inactive). `O=C(NCC1CC1)[C@@H]1[C@@H](CO)[C@@H]2Cn3c(ccc(-c4ccncc4)c3=O)[C@H]1N2Cc1nccs1` was tested, and the inhibition was 5.95% (inactive). `CN(C)C(=O)c1ccc(-c2ccc([C@@H]3[C@@H](CO)N4CCCCN(CC5CC5)C[C@H]34)cc2)cc1` was tested, and the inhibition was 11.7% (inactive). With `C[C@@H]1CN([C@H](C)CO)C(=O)c2cc(NS(=O)(=O)c3cccs3)ccc2O[C@@H](C)CCCCO[C@H]1CN(C)Cc1ccc(C(F)(F)F)cc1` the inhibition was 15.3% (inactive).
